Compound activity: PubChem, The Scripps Research Institute Molecular Screening Center
In the library only some 1.9% were active in any assay of this set; here they are far more common.
NPY Y2 blocker = NPY-Y2 receptor antagonists, primary screen, cell-based. NPY-Y2 expressing cells, antagonist mode. inhibition, % at 2.7 µM. actives 0.99% (n = 140,000). AID 793, 2007;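 further: 0% = vehicle with agonist challenge and 100% = reference antagonist with challenge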
Target sequence (P49146 whole entry, looked up): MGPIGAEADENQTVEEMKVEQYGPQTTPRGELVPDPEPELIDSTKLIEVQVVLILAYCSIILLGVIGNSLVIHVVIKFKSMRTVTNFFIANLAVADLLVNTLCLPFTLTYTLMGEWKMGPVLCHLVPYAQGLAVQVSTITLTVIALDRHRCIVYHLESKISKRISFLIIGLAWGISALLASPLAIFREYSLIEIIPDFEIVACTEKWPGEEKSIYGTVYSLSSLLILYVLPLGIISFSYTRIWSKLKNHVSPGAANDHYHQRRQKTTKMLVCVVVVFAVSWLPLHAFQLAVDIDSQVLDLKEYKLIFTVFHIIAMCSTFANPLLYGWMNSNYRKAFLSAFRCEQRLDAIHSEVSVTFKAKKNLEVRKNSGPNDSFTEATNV
NPY1 pot ag = NPY-Y1 receptor potentiators or agonists, primary screen, cell-based; activation, % at 3.6 µM; actives 0.37% (n = 220,000); NPY-Y1 expressing cells, potentiator/agonist activation; AID 1304, 2008; in the data active means activation above about 33%, passing the limit was not always enough;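 further: cells stimulated with NPY at EC10 then isoproterenol at EC100; 0% = low agonist plus stimulus and 100% = saturating agonist plus stimulus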
NPY Y1 blocker = NPY-Y1 receptor antagonists, primary screen, cell-based; AID 1040, 2008; HEK293-CNG Y1 cells, membrane potential fluorescence; NPY at EC95, then isoproterenol; inhibition, % at 3.6 µM; Neuropeptide Y receptor type 1 (Homo sapiens), P25929; actives 1% (n = 200,000);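 active means inhibition above the campaign mean inhibition of all tested compounds plus 3 SD, cut at about 20% in these data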;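 further: 0% = DMSO wells given NPY plus isoproterenol and 100% = isoproterenol alone without NPY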
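Material: HEK293 cells co-expressing NPY Y1 receptor and cyclic-nucleotide gated channel. Timing: compound incubation 1 h at room temperature, readout 45 min post-stimulation. Signal: fluorescence, membrane potential probe.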
NPY2 pot ag = NPY-Y2 potentiators or agonists, primary screen, cell-based; cells expressing NPY-Y2, potentiator/agonist read-out; activation, % at 3.6 µM; actives 0.45% (n = 220,000); AID 1359, 2008; in the data active means activation above about 27%;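 further: cells stimulated with NPY near EC25 plus isoproterenol at EC100; 0% = vehicle plus submaximal agonist and 100% = vehicle plus saturating agonist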
NPY-Y1 ant conf = NPY-Y1 receptor antagonists, retest of hits, confirmation, HEK293-CNG cells, membrane potential fluorescence, triplicate. inhibition, % at 3.6 µM. shares compounds with NPY Y1 blocker. cAMP; NPY challenge against isoproterenol-raised cAMP. actives 21% (n = 1,200); in the data active means inhibition above about 20%;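 further: 0% = vehicle with agonist plus stimulus and 100% = stimulus alone without agonist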
NPY2 antag ctr = NPY-Y2 receptor antagonists, selectivity check, confirmation, counter-screen for NPY-Y1 antagonist project, HEK293-CNG cells, membrane potential fluorescence, triplicate | shares compounds with NPY Y1 blocker | antagonism; cells given NPY, then isoproterenol | inhibition, % at 3.6 µM | actives 28% (n = 1,200) | AID 1255, 2008;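 further: 0% = DMSO with agonist challenge and 100% = reference antagonist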
* marks the source's active call; other numbers are inactive results; nt = no result given. Unless noted, no stated cut-off is given here; in the data, active means inhibition above about 17%; inactive means the rest.

SMILES	NPY Y2 blocker	NPY1 pot ag	NPY Y1 blocker	NPY2 pot ag	NPY-Y1 ant conf	NPY2 antag ctr
CCOc1cc(C2C3=C(CC(C)(C)CC3=O)Nc3n[nH]c(C)c32)ccc1O (centres undefined)	nt	-16	42*	-10	26*	40*
CCCCCCCCCn1c2c(c(=N)c3c1CCC3)CCCC2	nt	-78	58*	-40	102*	79*
CCOc1ncccc1C(=O)N(C)CC(=O)Nc1ccccc1SC	2	14	4	4	nt	nt
O=C(COC(=O)CCSc1ccc(Cl)cc1)NCc1ccccc1	15	-26	22*	-12	8	10
Cc1ccc(OCCCn2c(=O)sc3ccccc32)cc1	8	-27	17	-12	nt	nt
Cc1cccc(C)c1NC(=S)N(Cc1ccccc1)Cc1cccs1	nt	-28	38*	-18	17	20*
C#CCNC(=O)C1CCN(c2cc(C)nc(-c3ccccc3)n2)CC1	nt	3	-1	13	nt	nt
Cc1c(O)ccc2c(O)c(NC(=O)c3ccc4c(c3)CCC(C)(C)O4)c(=O)oc12	nt	4	nt	13	nt	nt
C=CCOC(=O)C1=C(C)NC(=S)C(C#N)(CC=C)C1c1ccccc1Cl (centres undefined)	nt	10	nt	-12	nt	nt
O=C(NNC(=S)NCc1ccccc1)c1ccc2c(c1)OCO2	7	-13	10	-19	nt	nt
CCCCCC(=O)NNC1CC(=O)N(c2cccc(OCC)c2)C1=O (centres undefined)	nt	4	nt	-32	nt	nt
COc1cccc(OC)c1-c1nn(-c2ncc(C(F)(F)F)cc2Cl)c(=O)o1	nt	-7	nt	-4	nt	nt
CCc1nn2cc(-c3ccccc3)nc2s1	1	4	28*	11	-1	0
CCCOc1ccc(S(=O)(=O)NCc2ccc(OC)cc2)cc1	9	-43	28*	-42	9	12
Cc1ccc(-n2cc(CNCC3CC(=O)N(C4CC4)C3)c(-c3cccc(C)c3)n2)cc1 (centres undefined)	nt	-40	22*	-29	10	17
C/C(=C\C(=O)c1ccc(Br)cc1)NCc1ccccc1	9	-11	5	-5	nt	nt
COCC(=O)NCCNc1nc2ccc(C)cc2cc1C	3	-18	0	-1	nt	nt
CCOC(=O)C(=CNc1cc(C)ccc1-n1cccc1)C(=O)OCC	nt	22	nt	0	nt	nt
Cc1ccc(NC(=S)N/N=C/c2ccc(OCCC(C)C)cc2)c(C)c1	7	-14	21*	-11	11	7
CCOC(=O)C1=C(c2ccccc2)O/C(=C(/C#N)C(F)(F)F)S1	12	-39	32*	-14	10	42*
CCOC(=O)CNC(c1ccccc1)c1cc(Br)ccc1NC(C)=O (centres undefined)	nt	-39	47*	-17	5	7
CCOc1ccc(NC(=O)C2C3CC/C=C\CCC32)cc1 (centres undefined)	nt	-2	nt	-22	nt	nt
Cc1cc(C)cc(OCC(=O)O/N=C(\N)c2cccnc2)c1	nt	-1	nt	-12	nt	nt
Cc1ccc(Cl)cc1N1CCN(CC(O)COCc2ccco2)CC1 (centres undefined)	10	-47	21*	-17	13	7
O=C(NC(=S)NCc1ccccc1)c1ccc2c(c1)OCO2	9	-12	21*	-7	9	9
SMILES	NPY Y2 blocker	NPY1 pot ag	NPY Y1 blocker	NPY2 pot ag	NPY-Y1 ant conf	NPY2 antag ctr
COC(=O)c1cc2c(ccn2-c2ccc(F)cc2)n1Cc1ccc(OC)cc1	9	-24	24*	10	11	9
Cc1ccc(C(C)C)c(OCCCN(C)Cc2ccccc2)c1	12	-28	32*	-11	12	18*
CCn1nnc(-c2ccccc2NC(=O)c2ccc(-n3cnnn3)cc2)n1	6	12	23*	-6	14	6
Cc1ccccc1Oc1cc(NC(=O)Cn2cnc([N+](=O)[O-])c2)cc([N+](=O)[O-])c1	nt	32	25*	16	-5	-5
COC(=O)C1=CN(CCOC23CC4CC(CC(C4)C2)C3)C=C(C(=O)OC)C1c1ccsc1	nt	-23	31*	-39	41*	24*
CN1CCC(Oc2ccccc2Sc2ccc(C(F)(F)F)cc2)CC1	16	-38	30*	-10	8	15
Cc1cccnc1CN1CCN(Cc2nc(Cc3cccc(F)c3)no2)CC1	nt	1	1	-11	nt	nt
Cc1sc2ncnc(OCC(=O)NC3CCS(=O)(=O)C3)c2c1C (centres undefined)	nt	-4	nt	-14	nt	nt
CCN(CC)C(=O)/C(=C\c1ccc(Br)cc1)NC(=O)c1ccccc1OC	6	-35	23*	-5	13	9
Cc1ccc(C)c(N(C(=O)c2nsc(Cl)c2Cl)C(C(=O)NC2CCCC2)c2ccc(O)cc2)c1 (centres undefined)	2	-16	3	1	nt	nt
CCCCN(C)C(=O)c1nc2ccccn2c1CN1CCN(C/C=C/c2ccccc2)CC1	nt	-2	26*	-15	18	10
COCCCN1C(=O)/C(=C/c2ccc(CNS(=O)(=O)c3ccccc3)o2)C(C(=O)OC)=C1C	nt	0	-2	3	nt	nt
COc1ccc(OCC(O)Cn2c(=N)n(CCN3CCOCC3)c3ccccc32)cc1 (centres undefined)	2	-3	9	-4	nt	nt
C=CCNCCCCOc1c(Cl)cc(C)cc1Br	10	-35	21*	-19	12	18*
COc1ccc(CCN2C(=NC(=O)C(C)C)SC3CS(=O)(=O)CC32)cc1 (centres undefined)	nt	10	nt	16	nt	nt
CNC(=O)C(=O)N/N=C/c1cccnc1	nt	2	nt	9	nt	nt
CCOC(=O)C1=NN(c2ccccc2)C2(S1)SC(C(C)=O)=C(C)N2c1ccccc1 (centres undefined)	6	0	1	-2	nt	nt
C=CCN(C(=O)CSc1nc2c(sc3ccccc32)c(=O)n1CCN(CC)CC)c1ccccc1	nt	-17	23*	-9	44*	65*
CC(C)=C(NC(=O)c1ccccc1)C(=O)N1CCOCC1	2	13	22*	13	-2	0
CCN(CC)c1ccc(S(=O)(=O)N2CCOCC2)cc1NC(=O)CN1CCc2ccccc2C1	nt	23	23*	10	2	8
Cc1ccc(CSc2nc3ccccc3cc2C=O)cc1	-2	2	23*	-3	1	6
CN(C(=O)Nc1ccc(C(C)(C)C)cc1)C1CCCCC1	nt	-12	nt	4	nt	nt
O=C(NCCCn1ccnc1)/C(=C\c1cccnc1)NC(=O)c1cccc(Br)c1	0	-6	9	10	nt	nt
Cc1nc2c(=O)[nH]c3ccccc3c2o1	nt	6	1	1	nt	nt
CCN(CC)C(=S)SCC(=O)Nc1ncc2c(n1)CCCC2=O	nt	-10	nt	-7	nt	nt
COc1ccc(C(=O)Nc2nc3ccccc3s2)cc1OC	nt	12	6	6	nt	nt
Cc1ccc(OCC(=O)Nc2sc3c(c2C#N)CC(C)(C)NC3(C)C)cc1	nt	-38	22*	-24	14	6
O=C(COc1ccc(S(=O)(=O)NC2CCCCC2)cc1)N1CCN(c2ccc(F)cc2)CC1	0	6	-2	-19	nt	nt
